# Screening data (PubChem)
# Sampled rows, rich in hits. Any-hit rate of the full collection: about 2.9%.
# DENV2 CPE rescue: inhibitors of DENV2 cytopathic effect, primary screen, cell-based, plate reader, single concentration; CPE inhibition, % at 9.99 µM; DENV2-infected cells, cytopathic effect rescue; 350,000 tested, 1.7% active; AID 651640, 2012; in the data active = CPE inhibition above about 20%, passing the limit was not always enough; tested in BHK-21 cells;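 note: 0% = median of neutral control wells and 100% = median of positive control wells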
# E-sel inducer: E-selectin induction in HUVECs, primary screen, imaging, HUVEC, immunofluorescence imaging, single point. P16581. normalized: neutral wells 0, TNF-alpha wells 100. activation, % at 7.58 µM. 260,000 tested, 0.37% active. AID 686992, 2013;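 active = mean E-selectin-positive cell signal at least 10% of the positive control, reached in at least 60% of replicates, without over 20% cell loss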
# Target sequence (P16581 whole entry, looked up): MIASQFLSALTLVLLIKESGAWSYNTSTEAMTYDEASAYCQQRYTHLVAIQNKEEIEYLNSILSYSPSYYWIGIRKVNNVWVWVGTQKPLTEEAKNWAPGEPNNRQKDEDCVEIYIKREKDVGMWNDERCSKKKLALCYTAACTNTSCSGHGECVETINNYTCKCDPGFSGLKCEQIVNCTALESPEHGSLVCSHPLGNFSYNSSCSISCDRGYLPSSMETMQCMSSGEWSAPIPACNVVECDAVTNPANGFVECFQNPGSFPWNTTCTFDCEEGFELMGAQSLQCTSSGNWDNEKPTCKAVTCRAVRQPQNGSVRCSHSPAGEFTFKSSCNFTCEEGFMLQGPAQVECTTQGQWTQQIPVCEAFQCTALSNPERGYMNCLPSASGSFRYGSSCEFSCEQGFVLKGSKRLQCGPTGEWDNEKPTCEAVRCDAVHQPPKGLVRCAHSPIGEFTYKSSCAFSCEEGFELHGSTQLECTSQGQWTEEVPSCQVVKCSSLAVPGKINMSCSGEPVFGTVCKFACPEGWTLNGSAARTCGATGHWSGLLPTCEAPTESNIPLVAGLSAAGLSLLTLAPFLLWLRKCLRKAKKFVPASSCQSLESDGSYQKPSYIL
#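 Test system – human umbilical vein endothelial cells (HUVEC), E-selectin induction · Input – 3,000 HUVEC seeded per well · Buffer or medium – EGM-2, gelatin · Compound dosing – single-point compound dose · Detection – immunofluorescence imaging · Measure – percent E-selectin-positive cells · Controls – TNF-alpha high, DMSO low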
# SIRT5 block: SIRT5 desuccinylase inhibitors, primary screen, biochemical, fluorescence imaging, single point, set 5; NAD-dependent protein deacylase sirtuin-5, mitochondrial (Homo sapiens), Q9NXA8; Purified SirT5, succinyl-peptide AMC, trypsin-coupled fluorescence; inhibition, % at 15 µM; 330,000 tested, 1.1% active; AID 652115, 2013; in the data active = inhibition above about 15%
# The depositor's hits bear a star; x = not tested or not shown; ! = not active in a repeat.
SMILES,DENV2 CPE rescue,E-sel inducer,SIRT5 block
COc1ccc(CCn2c(-c3cccc([N+](=O)[O-])c3)nc3nc4ccccc4nc32)cc1,4.1,0.0,0.5
COc1ccc2c3c(n(C)c2c1)[C@H](CO)N(CC1CC1)CC31CN(C(=O)CC2CC2)C1,-2.3,0.6,0.6
O=C(Nc1ccncc1)C1CCCN(S(=O)(=O)c2cccc3cccnc23)C1 (stereo not drawn),-1.8,0.8,x
CCc1ccccc1NC(=O)Cn1nc(C(F)(F)F)cc1C1CC1,x,x,5.0
O=C(NCCc1ccccc1)c1cnc(Cl)c(Cl)c1,-4.3,0.3,-1.1
Cc1noc(C)c1NC(=O)Nc1ccc2c(c1)C(=O)N([C@@H](C)CO)C[C@@H](C)[C@@H](CN(C)Cc1ccc(Cl)c(Cl)c1)OCCCC[C@@H](C)O2,30.4*,0.0,1.5
CC(C)NC(=O)Nc1ccc2c(c1)C(=O)N(C)[C@@H]1CC[C@@H](CC(=O)NCC(F)(F)F)O[C@@H]1CO2,-1.5,104.9*,x
CCC(=O)NC[C@H]1[C@H](c2ccc(-c3cccc(F)c3)cc2)[C@H](CO)N1C(=O)CC,28.8*,0.4,-1.7
O=C(OCC(=O)N1CCN(c2ccccc2)CC1)c1cc(Br)ccc1Cl,1.8,-0.2,-2.6
CCCCN(C)c1nc(-c2ccco2)c2c(c1C#N)CC(C)(C)OC2,-1.4,-0.1,x
C[C@H]1CCCCO[C@H](CN(C)Cc2ccc3c(c2)OCO3)[C@@H](C)CN([C@@H](C)CO)C(=O)c2cc(NS(=O)(=O)c3cccs3)ccc2O1,41.0*!,-0.2,x
C[C@H]1CN([C@@H](C)CO)C(=O)Cc2cc(NS(=O)(=O)c3ccccc3)ccc2O[C@H]1CN(C)CC1CCCCC1,-3.1,-0.2,2.2
CN(C)CC(=O)Nc1ccc2c(c1)[C@@H]1C[C@@H](CC(=O)NCCN3CCCCC3)O[C@@H](CO)[C@@H]1O2,9.6,-0.5,-4.3
c1ccc(-c2nccc(-c3ccco3)n2)nc1,-5.6,-2.2,-1.9
CNCC[C@@H](Oc1ccccc1C)c1ccccc1,3.0,-0.1,-1.9
O=C1NC(=S)S/C1=C\c1ccc2ccccc2c1,-5.1,0.1,-0.3
CCN(CC)S(=O)(=O)c1ccc(C(=O)Nc2ncn(Cc3ccccc3)n2)cc1,x,x,3.3
COc1ccc(NC(=O)N(C)C[C@H]2OCCCC[C@H](C)Oc3ccc(NC(=O)c4ccccc4)cc3C(=O)N([C@@H](C)CO)C[C@H]2C)cc1,0.7,-0.2,-0.9
Cc1ccc(-c2cc(-c3ccco3)c(C#N)c(=O)[nH]2)cc1,-3.1,0.1,-1.4
Cc1ccc([N+](=O)[O-])cc1NC(=O)c1ccc(C(C)(C)C)cc1,1.9,x,1.3
O=C(Cc1cccc(NC(=O)C2CCCN(C(=O)C3CCCC3)C2)c1)Nc1cccc(C(=O)N2CCOCC2)c1 (stereo not drawn),3.0,-0.1,19.1*
Cc1ccc2nc(Cl)c(/C=N/NC(=O)CN3CCOCC3)cc2c1,-5.9,3.7,-1.1
CN1C(=O)c2cc(NC(=O)c3ccc4c(c3)OCO4)ccc2OC[C@@H]2O[C@@H](CC(=O)O)CC[C@H]21,-2.2,1.9,2.6
CN(C)C(=O)c1cccc(-c2ccc3c(c2)[C@@H]2[C@@H](CCN2S(=O)(=O)c2ccccc2)[C@H](CO)N3)c1,1.0,0.0,2.9
Cc1cc(C(=O)Nc2cccc3c2O[C@@H](CN(C)C(=O)Nc2cccc4ccccc24)[C@@H](C)CN([C@@H](C)CO)C3=O)n(C)n1,-13.3,-12.1,-2.1
SMILES,DENV2 CPE rescue,E-sel inducer,SIRT5 block
COc1cc(/C=N/NC(=S)Nc2cccc(C(=O)O)c2)cc(OC)c1OC,0.7,-0.1,23.4*
CN(C#N)c1nccc(-c2cccs2)n1,-2.1,x,-5.3
O=C(NC1CCCCNC1=O)c1ccccc1 (stereo not drawn),-9.2,0.0,1.0
COc1ccc(NC(=O)N(C)C[C@@H]2Oc3ccc(NC(=O)CCCCCC(=O)Nc4ccccc4N)cc3C(=O)N([C@H](C)CO)C[C@@H]2C)cc1,53.2*,x,x
CCC(=O)N1[C@H](CO)[C@@H](c2ccc(-c3cccc(F)c3)cc2)[C@@H]1CN(C)C(C)=O,34.4*,0.5,2.8
CCOc1ccc(N(CC(=O)N2CCc3ccccc32)S(=O)(=O)c2c(C)noc2C)cc1,-4.1,x,x
COc1ccc(C(=O)N2CCNC(=O)C2CC(=O)Nc2cccc(Cl)c2Cl)cc1 (stereo not drawn),88.8*,0.2,-3.6
CCCCS(=O)(=O)N1C2=NC(C(=O)OCC)=C(C(=O)OCC)C3N(Cc4ccc(C#N)cc4)c4ccccc4[C@]23C[C@H]1C(=O)OC (stereo partly drawn),15.9,-0.2,x
O=C(O)COc1ccccc1/C=C1\SC(=S)N(NC(=O)c2ccccc2O)C1=O,-12.4,0.6,21.1*
O=C(N/N=C/c1c[nH]c2ccccc12)c1cccs1,45.9*,-0.3,0.1
COC(=O)[C@H]1C[C@@]2(O)CN(S(=O)(=O)c3ccc(C)cc3)C[C@@]2(OC(=O)Nc2c(C)noc2C)C[C@H]1C(=O)OC,-8.5,x,-2.9
COc1ccc2c(c1)c(CC(=O)Nc1cccc(S(N)(=O)=O)c1)c(C)n2C(=O)c1ccc(Cl)cc1,x,3.5,16.9*
CN(CC(=O)N1CCN(c2ccccn2)CC1)S(=O)(=O)c1cccc2nsnc12,x,-0.2,x
CCN(C(=O)COC(=O)CNC(=O)c1ccc2ccccc2c1)C1CCS(=O)(=O)C1 (stereo not drawn),10.6,0.9,-1.4
O=P(NC1CCCCC1)(c1ccccc1)c1ccccc1,0.1,0.0,-1.5
CC1(C(=O)NCc2ccccc2Br)CCN1Cc1ccccc1OC(F)F (stereo not drawn),-6.7,0.0,1.8
COc1ccc(S(=O)(=O)Cc2ccc(C(=O)NC3CCC(C)CC3)o2)cc1 (stereo not drawn),-1.5,-0.2,-1.9
CC1CCN(C(=O)C(=O)c2cn(CC(=O)N3CCCC3)c3ccccc23)CC1,-1.8,-0.1,0.7
CCOc1ccc(NC(=O)NCC2CCN(Cc3ccc(F)cc3)CC2)cc1,13.2,0.2,-4.2
OC(COc1ccc(Cl)cc1Cl)CN1CCc2ccccc2C1 (stereo not drawn),5.0,x,0.0
CC(C)NC(=O)N(C)C[C@@H]1Oc2ccc(NS(C)(=O)=O)cc2C(=O)N([C@@H](C)CO)C[C@@H]1C,20.4*,0.0,0.7
CCCC#Cc1ccc([C@@H]2[C@@H](CO)N3C(=O)CN(C(=O)c4ccccc4)C[C@H]23)cc1,-3.6,0.8,-0.1
O=C(Cc1ccccn1)NCC[C@@H]1CC[C@H](NC(=O)Nc2ccc(F)cc2)[C@@H](CO)O1,-11.3,-3.0,6.3
O=C1CCCCN1CC(=O)N1CCCC(Nc2ccc(F)c(F)c2)C1 (stereo not drawn),10.7,x,-0.7
O=C(c1cc(COc2ccc(F)cc2Cl)on1)N1CC[C@@H]2CCCC[C@H]2C1,3.4,-0.2,33.7*
COCC(=O)Nc1ccc2c(c1)OC[C@H](C)NC[C@@H](C)[C@@H](OC)CN(C)C2=O,24.1*,-0.2,-1.0
CCOC(=O)C1=C[C@@H](C(C)(C)C)N(S(=O)(=O)c2ccc(C)cc2)[C@H]1c1cccc2ccccc12,2.3,-1.8,-1.3
C[C@H]1CN([C@@H](C)CO)C(=O)c2cc(NC(=O)CCCCCC(=O)Nc3ccccc3N)ccc2O[C@@H]1CN(C)C(=O)Nc1ccccc1,-4.8,-0.3,3.3
